Test results published in ChEMBL document CHEMBL3992549, “Combretastatin A4-β-Galactosyl Conjugates for Ovarian Cancer Prodrug Monotherapy” (ACS Med Chem Lett, 2017).
The source made the active and inactive calls. The rule behind the calls is not given here.

Tests used:
Homo sapiens [1] = species: Homo sapiens; test: Induction of microtubule disruption in human OVCAR3 cells assessed as nuclear contraction at 20 to 200 nM after 24 hrs by Alexa Fluor 647/DAPI staining based fluorescence microscopic method; assay type: cell-based
Summary of the method: (§1)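 OVCAR3 cells treated for 24 h, then imaged by confocal fluorescence microscopy. Nuclei were stained directly with DAPI. α-Tubulin was detected with an Alexa Fluor 647-conjugated secondary antibody. Microtubule architecture, cytoskeleton and nuclear morphology (contraction, fragmentation) were scored.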

Homo sapiens [2] = species: Homo sapiens; test: Induction of microtubule disruption in human OVCAR3 cells assessed as cytoskeleton contraction at 20 to 200 nM after 24 hrs by Alexa Fluor 647/DAPI staining based fluorescence microscopic method; assay type: cell-based; summary of the method: as §1
Beta-galactosidase = target: T1, Beta-galactosidase (Homo sapiens, UniProt P16278); test: Prodrug activation in PBS buffer assessed as beta-galactosidase (unknown origin) mediated CA4 formation at 0.2 mM after 1 hr by HPLC analysis; details: 200 µM
T1 sequence (P16278 whole entry): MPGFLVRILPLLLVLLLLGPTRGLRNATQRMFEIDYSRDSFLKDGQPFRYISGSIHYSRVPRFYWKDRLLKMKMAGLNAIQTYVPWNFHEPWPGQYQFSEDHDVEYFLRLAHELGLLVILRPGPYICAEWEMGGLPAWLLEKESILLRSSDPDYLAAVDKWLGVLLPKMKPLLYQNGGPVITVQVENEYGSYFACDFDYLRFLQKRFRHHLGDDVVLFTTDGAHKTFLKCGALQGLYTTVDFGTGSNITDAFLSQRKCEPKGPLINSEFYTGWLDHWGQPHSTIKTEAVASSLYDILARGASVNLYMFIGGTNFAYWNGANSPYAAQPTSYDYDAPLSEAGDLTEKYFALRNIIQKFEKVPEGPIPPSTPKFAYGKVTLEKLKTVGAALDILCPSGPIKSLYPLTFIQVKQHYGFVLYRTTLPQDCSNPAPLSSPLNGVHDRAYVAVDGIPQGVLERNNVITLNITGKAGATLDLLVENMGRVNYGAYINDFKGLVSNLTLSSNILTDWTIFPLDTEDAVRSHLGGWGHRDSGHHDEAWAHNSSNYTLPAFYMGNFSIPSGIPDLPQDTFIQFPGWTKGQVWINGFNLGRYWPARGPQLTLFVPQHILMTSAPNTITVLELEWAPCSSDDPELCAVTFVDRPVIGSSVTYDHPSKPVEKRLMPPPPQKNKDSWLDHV

Homo sapiens [3] = species: Homo sapiens; test: Induction of microtubule disruption in human OVCAR3 cells assessed as nuclear fragmentation at 20 to 200 nM after 24 hrs by Alexa Fluor 647/DAPI staining based fluorescence microscopic method; assay type: cell-based; summary of the method: as §1
OVCAR-3 [4] = test: Cytotoxicity against human OVCAR3 cells assessed as reduction in cell viability after 72 hrs by WST8 assay; assay type: functional, cell-based; details: OVCAR-3, 72 h
OVK18 [5] = test: Cytotoxicity against human OVK18 cells assessed as reduction in cell viability at 200 nM after 48 hrs in presence of beta-galactosidase inhibitor beta-GA by WST8 assay; assay type: functional, cell-based
Summary of the method: (§2)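 β-Galactosidase inhibition condition was 1 mM β-GA present during compound treatment.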

OVCAR-3 [6] = test: Cytotoxicity against human OVCAR3 cells assessed as reduction in cell viability at 200 nM after 48 hrs in presence of beta-galactosidase inhibitor beta-GA by WST8 assay; assay type: functional, cell-based; summary of the method: as §2
Homo sapiens [7] = species: Homo sapiens; test: Induction of microtubule disruption in human OVCAR3 cells assessed as change in microtubule architecture at 20 to 200 nM after 24 hrs by Alexa Fluor 647/DAPI staining based fluorescence microscopic method; assay type: cell-based; summary of the method: as §1
Sus scrofa = species: Sus scrofa; test: Inhibition of pig brain tubulin polymerization at 5 uM measured every 1 min for 60 mins by HTS assay
[8] = Cytotoxicity against human OVK18 cells assessed as reduction in cell viability after 72 hrs by WST8 assay; assay type: functional, cell-based; details: OVK18, 72 h
Homo sapiens [9] = species: Homo sapiens; test: Induction of microtubule disruption in human OVCAR3 cells assessed as nuclear fragmentation at 10 nM after 24 hrs by Alexa Fluor 647/DAPI staining based fluorescence microscopic method; assay type: cell-based; summary of the method: as §1
Homo sapiens [10] = species: Homo sapiens; test: Induction of microtubule disruption in human OVCAR3 cells assessed as cytoskeleton contraction at 10 nM after 24 hrs by Alexa Fluor 647/DAPI staining based fluorescence microscopic method; assay type: cell-based; summary of the method: as §1
Homo sapiens [11] = species: Homo sapiens; test: Induction of microtubule disruption in human OVCAR3 cells assessed as nuclear contraction at 10 nM after 24 hrs by Alexa Fluor 647/DAPI staining based fluorescence microscopic method; assay type: cell-based; summary of the method: as §1
Homo sapiens [12] = species: Homo sapiens; test: Induction of microtubule disruption in human OVCAR3 cells assessed as change in microtubule architecture at 10 nM after 24 hrs by Alexa Fluor 647/DAPI staining based fluorescence microscopic method; assay type: cell-based; summary of the method: as §1
Homo sapiens [13] = species: Homo sapiens; test: Induction of microtubule disruption in human OVCAR3 cells assessed as cytoskeleton contraction at 1 nM after 24 hrs by Alexa Fluor 647/DAPI staining based fluorescence microscopic method; assay type: cell-based; summary of the method: as §1
OVK18 [14] = test: Cytotoxicity against human OVK18 cells assessed as reduction in cell viability at 10 nM after 48 hrs in presence of beta-galactosidase inhibitor beta-GA by WST8 assay; assay type: functional, cell-based; summary of the method: as §2
Homo sapiens [15] = species: Homo sapiens; test: Induction of microtubule disruption in human OVCAR3 cells assessed as change in microtubule architecture at 1 nM after 24 hrs by Alexa Fluor 647/DAPI staining based fluorescence microscopic method; assay type: cell-based; summary of the method: as §1
OVCAR-3 [16] = test: Cytotoxicity against human OVCAR3 cells assessed as reduction in cell viability at 10 nM after 48 hrs in presence of beta-galactosidase inhibitor beta-GA by WST8 assay; assay type: functional, cell-based; summary of the method: as §2

| Drug metabolism (Beta-galactosidase) | inhibition (Sus scrofa) | Structure (SMILES) | Activity (Homo sapiens [1]) | Activity (Homo sapiens [2]) | Activity (Homo sapiens [3]) | EC50 (OVCAR-3 [4]) | Activity (OVK18 [5]) | Activity (OVCAR-3 [6]) | Activity (Homo sapiens [7]) | EC50 [8] | Activity (Homo sapiens [9]) | Activity (Homo sapiens [10]) | Activity (Homo sapiens [11]) | Activity (Homo sapiens [12]) | Activity (Homo sapiens [13]) | Activity (OVK18 [14]) | Activity (Homo sapiens [15]) | Activity (OVCAR-3 [16]) |
| --- | --- | --- | --- | --- | --- | --- | --- | --- | --- | --- | --- | --- | --- | --- | --- | --- | --- | --- |
| Metabolite_Detected | inactive | COc1ccc(/C=C\c2cc(OC)c(OC)c(OC)c2)cc1O[C@@H]1O[C@H](CO)[C@H](O)[C@H](O)[C@H]1O | Active | Active | Active | 69.1 nM | inactive | inactive | Active | 252 nM | – | – | – | – | – | – | – | – |
| – | – | COc1ccc(/C=C\c2cc(OC)c(OC)c(OC)c2)cc1O [COMBRETASTATIN A4] | – | – | – | 3.45 nM | – | – | – | 1.99 nM | Active | Active | Active | Active | – | – | – | – |
| Metabolite_Detected | inactive | COc1ccc(/C=C\c2cc(OC)c(OC)c(OC)c2)cc1OCc1ccc(O[C@@H]2O[C@H](CO)[C@H](O)[C@H](O)[C@H]2O)cc1 | – | – | – | 2.47 nM | – | – | – | 2.67 nM | Active | Active | Active | Active | Active | inactive | inactive | inactive |
